Screens from PubChem.
bovine MsrA act = bovine MsrA enzyme activators, primary screen, biochemical, absorbance, HTS; Methionine sulfoxide reductase A (Bos taurus); purified bovine MsrA, absorbance read-out; activation, % at 10.6 µM; actives 0.3% (n = 360,000); AID 602163, 2012; in the data active = activation above about 7.5%;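 also: 0% = vehicle and 100% = reference activator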
HTR2A ag = mouse Htr2a agonists via beta-arrestin recruitment, primary screen, cell-based, luminescence; 5-hydroxytryptamine receptor 2A (Mus musculus), P35363; CHO-K1 mHTR2A beta-arrestin complementation; percent of 30 µM serotonin response; activation, % at 7.6 µM; actives 0.66% (n = 360,000); AID 624169, 2012;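 active = activation above a run cutoff, the mean activation of all tested compounds plus 3 SD, cut at about 14% in these data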;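 also: 0% = plate median of compound wells and 100% = 30 µM serotonin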
Target sequence (P35363 whole entry, looked up): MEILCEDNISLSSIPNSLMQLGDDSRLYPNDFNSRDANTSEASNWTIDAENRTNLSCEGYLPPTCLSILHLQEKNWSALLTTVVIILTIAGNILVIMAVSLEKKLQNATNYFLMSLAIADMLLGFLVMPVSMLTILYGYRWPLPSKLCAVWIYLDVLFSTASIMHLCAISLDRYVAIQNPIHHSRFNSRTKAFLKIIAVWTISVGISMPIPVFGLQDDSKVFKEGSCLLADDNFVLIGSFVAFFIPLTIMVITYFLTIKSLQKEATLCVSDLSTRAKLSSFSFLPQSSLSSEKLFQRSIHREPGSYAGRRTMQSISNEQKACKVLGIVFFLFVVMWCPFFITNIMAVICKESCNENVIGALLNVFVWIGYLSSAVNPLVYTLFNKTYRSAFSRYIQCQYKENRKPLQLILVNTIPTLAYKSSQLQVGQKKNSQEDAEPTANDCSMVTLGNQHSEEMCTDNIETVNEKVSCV
MsrA inhibitor = bovine MsrA enzyme inhibitors, primary screen, biochemical, absorbance, HTS. Methionine sulfoxide reductase A (Bos taurus). purified bovine MsrA, absorbance read-out. inhibition, % at 15.5 µM. actives 0.75% (n = 360,000). AID 651718, 2012; in the data active = inhibition above about 4.5%;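 also: 0% = vehicle wells with enzyme and 100% = reference inhibitor wells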
AHR activator = AHR activators, primary screen, cell-based, luminescence, luciferase reporter, human | Aryl hydrocarbon receptor (Homo sapiens), P35869 | AHR-responsive luciferase reporter cells | activation, % at 5 µM | actives 2.5% (n = 320,000) | AID 2796, 2010; in the data active = activation above about 47%;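 also: 0% = vehicle wells and 100% = reference agonist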
AI-2 QS modul = Vibrio harveyi AI-2 quorum sensing modulators, primary screen, JMH597 strain, luminescence/OD600 ratio; Vibrio harveyi JMH597 AI-2 luminescence/OD600 ratio, 9 h; active compounds read low; strain lacks LuxN and CqsS sensors; 0 = neutral-control median; activity change, % at 7.5 µM; actives 0.4% (n = 300,000); AID 2094, 2009; in the data active = activity change below about -75%, passing the limit was not always enough;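 also: luminescence divided by OD600 gain over 9 h not by final OD600 alone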
TbMetRS inhib = T. brucei MetRS inhibitors, primary screen, biochemical, luminescence. inhibition, % at 11.9 µM. purified T. brucei MetRS, ATP depletion, Kinase-Glo luminescence. methionyl-tRNA synthetase (Trypanosoma brucei brucei). actives 0.4% (n = 360,000);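 active = inhibition above a per-plate cutoff of the control wells' mean inhibition plus 3 SD, cut at about 5.5% in these data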;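 also: 0% = DMSO wells median and 100% = median of wells with control inhibitor compound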
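Measured by: Kinase-Glo luciferase luminescence reporting remaining unconsumed ATP. Material: purified T. brucei MetRS enzyme. Doses: 11.9 µM compound single dose, 0.9% DMSO. Medium: HEPES buffer containing pyrophosphatase, BSA, spermine, DTT. Times: 15 min preincubation, 2 h reaction, all 25 °C. Reagent: methionine, ATP and bulk E. coli tRNA.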
MsrA activ conf = bovine MsrA activators, retest, confirmation, biochemical, absorbance, HTS; actives 12% (n = 1,000); activation, % at 10.6 µM; AID 602270, 2012; shares compounds with bovine MsrA act; purified bovine MsrA, absorbance read-out; in the data active = activation above about 4%;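 also: enzyme coupled to thioredoxin and thioredoxin reductase with NADPH; 0% = vehicle wells and 100% = reference activator wells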
* = called active by the depositor; nt = not tested or not shown. Shown are actives, neighbours in structure and some others; about 4.4% of the full set was active somewhere.

SMILES	bovine MsrA act	HTR2A ag	MsrA inhibitor	AHR activator	AI-2 QS modul	TbMetRS inhib	MsrA activ conf
COc1ccc(S(=O)(=O)NC2CC(C)(C)NC(C)(C)C2)c2ccccc12	-10	-4	-1	0	5	0	nt
Cc1cccc(NC(=O)c2c(C)cc(=O)oc2C)n1	14*	6	0	2	9	-1	0
Cc1noc(NS(=O)(=O)c2ccc(NS(=O)(=O)c3ccc(C(C)(C)C)cc3)cc2)c1C	-1	2	0	nt	nt	0	nt
CC1=C(C(N)=O)C(c2ccc(Cl)c(Cl)c2)n2ncnc2N1 (stereo not drawn)	7.9*	-5	0	-1	11	0	-1
Cc1noc(C)c1NC(=O)N(C)C[C@H]1Oc2ccc(NC(=O)Nc3ccccc3)cc2C(=O)N([C@H](C)CO)C[C@@H]1C	-4	1	0	2	nt	5	nt
COc1cccc(/C=N/NC(=O)CNC(=O)c2cccs2)c1O	-4	4	2	5	25	0	nt
CN(C)c1ncnc2c1C(c1ccccc1)C(C)(C)O2 (stereo not drawn)	-2	-2	-1	nt	nt	0	nt
OCCCCCCNc1ccc(CCO)cc1	8.6*	5	-1	nt	nt	0	0
CCCc1cc(C(=O)Cc2ccc(F)cc2)c(O)cc1O	22*	-3	1	1	27	0	-2
O=C(COC(=O)C1CC1)Nc1ccc(Cl)cc1Cl	-3	4	-2	-2	nt	0	nt
NC1=C(Cl)C(=O)c2ccc(S(N)(=O)=O)cc2C1=O	24*	6	1	nt	nt	3	14*
O=C(Nc1ccc2c(c1)OCCO2)C(c1cc2ccccc2o1)N1CCN(C/C=C/c2ccccc2)CC1 (stereo not drawn)	16*	-6	0	nt	nt	0	-2
Oc1[nH]c2ccccc2c1N=Nc1ccccn1	-1	-2	-1	nt	nt	0	nt
Cc1ccc(S(=O)(=O)N2CCC(C(=O)NCCC3=CCCCC3)CC2)c(C)c1	-3	2	0	0	8	-1	nt
COC(=O)c1ccccc1S(=O)(=O)N1CCC(C(=O)NC2CCCCC2)CC1	11*	7	0	0	nt	0	-2
CC1=C(C#N)C(Nc2ccc(Cl)cn2)(C(F)(F)F)C(=O)N1 (stereo not drawn)	10*	0	0	-2	5	0	-1
CCC(=NNc1ccc([N+](=O)[O-])cc1[N+](=O)[O-])c1ccccc1	-4	-3	-1	nt	nt	-1	nt
COc1ccc(OCC(CO)N2CCN(c3ccccc3)CC2)cc1 (stereo not drawn)	-2	11	0	nt	nt	0	nt
O=c1[nH]c(CN2CCN(CCO)CC2)nc2ccccc12	8.9*	2	1	11	4	0	0
COc1cc2c(cc1OC)-c1cc(Nc3ccc(C)cc3)nc(=O)n1CC2	-1	3	4	25	33	-1	nt
COc1ccccc1-n1c(Cc2cccc3ccccc23)nnc1SCC(=O)O	nt	nt	-1	nt	nt	nt	nt
CCOC(=O)c1csc(-c2snnc2C)n1	8.0*	1	0	-2	24	0	-5
O=C1CCCCC1CCS(=O)(=O)NCc1ccccc1 (stereo not drawn)	nt	nt	-1	nt	nt	nt	nt
CCCCCn1c(=O)c2ccccc2n2c(=S)[nH]nc12	9.6*	-3	0	1	19	0	-3
COc1ccc(C2=NS(=O)(=O)N(C)C(C(=O)Nc3ccc(F)cc3F)=C2)cc1	-3	-1	4	3	14	0	nt
SMILES	bovine MsrA act	HTR2A ag	MsrA inhibitor	AHR activator	AI-2 QS modul	TbMetRS inhib	MsrA activ conf
CCN(CC)S(=O)(=O)c1ccc(/C=C/C(=O)OCC(=O)NNC(=O)c2ccc(OC)cc2)cc1	-2	7	1	0	nt	0	nt
OCCc1c[nH]c2cc(F)ccc12	0	1	1	3	20	0	nt
Cc1ccc(C)c(N2CCN(S(=O)(=O)c3c(C(=O)N4CCCCC4)c(C)n(C)c3C)CC2)c1	8.2*	-2	1	3	-2	1	-2
COc1ccc(CCNC(=O)c2coc(=O)c(Br)c2)cc1	nt	nt	4	2	-33	nt	nt
S=c1[nH]ccc2ccccc12	9.8*	-1	1	nt	nt	0	2
CN(C)S(=O)(=O)c1ccc(Cl)c(NC(=O)COC(=O)CNS(=O)(=O)c2c(F)cccc2F)c1	8.8*	-2	0	nt	nt	0	1
CN1CCN(CCNC(=O)c2ccc3nc(-c4ccc(F)cc4)c(-c4ccc(F)cc4)nc3c2)CC1	-1	2	2	1	-20	0	nt
CCOC(=O)C(Oc1ccc2c(-c3ccccc3)cc(=O)oc2c1C)c1ccccc1 (stereo not drawn)	8.0*	0	0	-4	0	0	0
O=C(Nc1ccccc1Cl)N1CCN(c2ccc3nnc(-c4ccccc4)n3n2)CC1	17*	0	nt	14	5	0	-1
O=C(Nc1nnc([C@H]2C[C@H](O)[C@@H](CO)O2)s1)Nc1ccc(F)cc1F	7.8*	0	0	nt	nt	1	-2
O=C1NC2(CCCCC2)OC12CCCCC2	-1	5	-1	nt	nt	0	nt
COc1ccc(NS(=O)(=O)c2cccc(C(=O)NNC(=O)c3ccc(C)o3)c2)cc1	-5	5	0	-1	nt	0	nt
Cc1nnc(SCC(=O)Nc2sccc2C#N)s1	-3	4	1	20	0	0	nt
Cc1nnc(N/N=C/c2ccccc2O)n1N	8.8*	3	0	48*	21	1	-1
COc1ccc(-c2nnc(SCC(=O)NC(=O)NCc3ccccc3)o2)cc1	9.7*	4	0	0	29	0	-1
Cc1c(NC(=O)c2ccc(C(C)(C)C)cc2)cccc1[N+](=O)[O-]	11*	-2	2	1	7	1	-1
COc1ccc(-c2noc(N3CCC(C(=O)NCCCN4CCCC(C)C4)CC3)n2)cc1 (stereo not drawn)	8.7*	-4	-1	-3	23	0	0
